Measurements collected from several papers.
Compare with care: the assays were run in different laboratories.
Technique: competition with immobilised ligand
RPS6KA5 N-terminal kinase domain: Ribosomal protein S6 kinase alpha-5, N-terminal kinase domain (RPS6KA5, Homo sapiens, UniProt O75582)
RPS6KA5 C-terminal kinase domain: Ribosomal protein S6 kinase alpha-5, C-terminal kinase domain (RPS6KA5, Homo sapiens, UniProt O75582)

Compound	target	assay	conditions	remaining binding
F[C@@H]1CCN(c2nccc(-c3cnn4ncccc34)n2)C1	RPS6KA5 N-terminal kinase domain	binding	1 µM	100%
O=C(c1ccc(Nc2ncc(Cl)c(-c3cc4ccccc4s3)n2)cc1)N1CCC(N2CCCC2)CC1	RPS6KA5 N-terminal kinase domain	binding	1 µM	100%
CN(CCCC(F)(F)F)c1nccc(-c2cnn3ncccc23)n1	RPS6KA5 C-terminal kinase domain	binding	1 µM	100%
O=C(NCC1CCOCC1)c1n[nH]cc1NC(=O)c1c(F)cccc1F	RPS6KA5 C-terminal kinase domain	binding	1 µM	94%
O=C(NCCCN1CCOCC1)c1ccc(Nc2ncc(Cl)c(-c3ccc(Cl)s3)n2)cc1	RPS6KA5 C-terminal kinase domain	binding	1 µM	54%
CCC(=O)N[C@H]1CC[C@@H](C(=O)N(C)c2ccc(-c3nc4ccccc4o3)cc2)C1	RPS6KA5 C-terminal kinase domain	cell-free assay	1 µM	68%
O=C(c1ccc(Nc2nccc(-c3cc4ccccc4s3)n2)cc1)N1CCC(N2CCCC2)CC1	RPS6KA5 N-terminal kinase domain	binding	1 µM	100%
O=C(Nc1c[nH]nc1C(=O)NC1CCNCC1)c1cc(F)cc(F)c1	RPS6KA5 N-terminal kinase domain	binding	1 µM	96%
Cc1cnc(Nc2ccc(C(=O)N3CCC(N4CCCC4)CC3)cc2)nc1-c1cc2ccccc2s1	RPS6KA5 C-terminal kinase domain	binding	1 µM	96%
C[C@@H](c1ccc(-n2cnc3c(N)ncnc32)cc1)N1CCc2nn(C)c(Cc3ccccc3)c2C1=O	RPS6KA5 N-terminal kinase domain	binding	0.1 µM	95%
O=C(Nc1cccnn1)N1CC(C/C=C/c2cncc(Oc3ccc(C(F)(F)F)cn3)n2)C1	RPS6KA5 N-terminal kinase domain	cell-free assay	1 µM	100%
CN(C)c1nccc(-c2cnc3ncccn23)n1	RPS6KA5 C-terminal kinase domain	binding	1 µM	100%
O=C(c1ccc(Nc2ncc(Cl)c(-c3ccc(Cl)s3)n2)cc1)N1CCC(N2CCCC2)CC1	RPS6KA5 N-terminal kinase domain	binding	1 µM	100%
CNC(=O)[C@@H]1CC[C@@H](n2c(-c3ccc4cnccc4c3)nc3ccc(C(=O)NCc4cccc(C(N)=O)c4)cc32)C1	RPS6KA5 N-terminal kinase domain	binding	1 µM	100%
O=c1nc(-c2ccccn2)sc2ccccc12	RPS6KA5 C-terminal kinase domain	binding	1 µM	88%
Cc1cnn2ncc(-c3ccnc(N(C)C)n3)c2c1	RPS6KA5 C-terminal kinase domain	binding	1 µM	100%

Compound	target	assay	conditions	remaining binding
COc1cnc(Nc2cccc(S(N)(=O)=O)c2)nc1N1CCN(c2ccccc2)C(=O)C1	RPS6KA5 C-terminal kinase domain	binding	1 µM	100%
c1cncc(-c2cccc(Nc3nccc(NC4CCCCC4)n3)c2)c1	RPS6KA5 C-terminal kinase domain	binding	10 µM	100%
O=C(O)[C@@H]1[C@@H](Cn2nnc3ccccc3c2=O)CC[C@H]1C(=O)c1ccc(OCCC2CCOCC2)cc1	RPS6KA5 C-terminal kinase domain	cell-free assay	1 µM	100%
CCN1CCN(Cc2ccc(C(=O)Nc3ccc(C)c(Oc4ccc5c(c4)CC(=O)N5)c3)cc2C(F)(F)F)CC1	RPS6KA5 C-terminal kinase domain	binding	1 µM	100%
N[C@@H]1CCN(c2nccc(-c3cnn4ncccc34)n2)C1	RPS6KA5 C-terminal kinase domain	binding	1 µM	100%
COc1ccc2c(c1)O[C@@H](c1ccc(OC)c(OC)c1)C[C@H]2NC(=O)C1(c2ccc3c(c2)OC(F)(F)O3)CC1	RPS6KA5 C-terminal kinase domain	cell-free assay	1 µM	100%
COc1cnc(Nc2cccc(S(N)(=O)=O)c2)nc1N1CCN(c2ccccc2)CC1	RPS6KA5 C-terminal kinase domain	binding	1 µM	97%
CN(C)c1nccc(-c2cnn3ncccc23)n1	RPS6KA5 C-terminal kinase domain	binding	1 µM	98%
O=C(NCCCN1CCOCC1)c1ccc(Nc2nccc(-c3cc4ccccc4s3)n2)cc1	RPS6KA5 N-terminal kinase domain	binding	1 µM	100%
COc1ncc2cc3ccccc3nc2c1C#N	RPS6KA5 N-terminal kinase domain	cell-free assay	5 µM	91%
CN(C)C(=O)Cn1cc(-c2nc([C@@](C)(c3ccc(-c4cnc(N)nc4)cc3)C3CC3)no2)cn1	RPS6KA5 C-terminal kinase domain	cell-free assay	1 µM	92%
C=CC(=O)N1CCC(C(=O)NCC(=O)N2CCN(c3nc(-c4cnc(N)nc4C(F)F)nc(N4CCOCC4)n3)CC2)CC1	RPS6KA5 C-terminal kinase domain	binding	1 µM	100%
C[C@H](c1ccnc(Nc2nc3ccc(-c4cc(N(C)C)ncn4)cc3[nH]2)c1)N1CCN(C(=O)CC(F)(F)F)CC1	RPS6KA5 C-terminal kinase domain	cell-free assay	0.1 µM	61%
C[C@@H]1CCN(c2nccc(-c3cnn4ncccc34)n2)C1	RPS6KA5 N-terminal kinase domain	binding	1 µM	70%
Cc1c[nH]c2nccc(Oc3c(F)cc(Nc4cc(Cl)nc(N)n4)cc3F)c12	RPS6KA5 N-terminal kinase domain	cell-free assay	0.1 µM	100%
Nc1ncc2c(n1)-c1c([nH]c3ccc(C#CC4CC4)cc13)CCCC2	RPS6KA5 N-terminal kinase domain	binding	1 µM	93%
